The values below come from PubChem BioAssay AID624107 (Broad Institute, 2012).

Activity calls are given as the source filed them.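 Rule for the calls: active = fitted absorbance curve falls past 35% inhibition at a dose no higher than twice the top tested dose; inconclusive = flat fit at 30 to 70% inhibition, or poor fit; inactive = the rest.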

One assay concerns P. aeruginosa PAK + EDDHA, pyoverdine absorbance 405 nm, 28 h. Briefly: P. aeruginosa PAK growth delay with EDDHA – PAK strain, absorbance 405 nm, dry powder, dose response (AID 624107).
Settings: not given
Put shortly: (§1)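 System: Pseudomonas aeruginosa PAK wild-type strain, whole bacterial cells; buffer or medium: succinate M9, pH 7.0, 2 µM EDDHA; probe or stimulus: EDDHA 2 µM; compound dosing: 100 µM to 15 nM final; times: 28 h, 30 °C, humidified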
As to `N#CC(c1cccc(Cl)n1)c1ccc(Cl)cc1F` (stereo unspecified), the AC35 was 5.28 µM.

`N#CC(c1ccc(F)cc1)c1cccc(C(F)(F)F)n1` (stereo unspecified): the AC35 was 9.8 µM.

Turning to `N#CC(c1ccc(Cl)cc1)c1cccc(C(F)(F)F)n1` (stereo unspecified), the AC35 is 3.67 µM.

On to `N#CC(c1cccc(C(F)(F)F)n1)c1ccc(Cl)cc1F` (stereo unspecified), for which the AC35 is 5.42 µM.

Consider `CN(C)CCCC(C#N)c1ccc(Cl)cc1` (stereo unspecified), for which the AC35 was > 100 µM (inactive).

With `N#CC(c1ccc(Cl)cc1)c1ncccc1Cl` (stereo unspecified), the AC35 is 22 µM.

Take `N#CC(c1ccc(Cl)cc1)c1cccc(Cl)n1` (stereo unspecified): the AC35 is 11.8 µM.

System in another assay: not listed separately
The description is as above. Conditions: P. aeruginosa PAK + EDDHA, pyoverdine absorbance 405 nm, 28 h; at 100 µM (top of the series). Put shortly:
as §1
Take `COCCC(C#N)c1ccc(Cl)cc1` (stereo unspecified): the activity change, negative = inhibition was -7.69% (inactive).

Turning to `N#CC(c1ccc(F)cc1)c1cccc(Cl)n1` (stereo unspecified), the activity change, negative = inhibition was -39.4% (inactive).

As for `CCCCC(C#N)c1ccc(Cl)cc1` (stereo unspecified), the activity change, negative = inhibition was -14% (inactive).

Take `N#CC(c1ccc(C(F)(F)F)c(Cl)n1)c1ccccc1OC(F)(F)F` (stereo unspecified): the activity change, negative = inhibition was -22.7% (inactive).

Regarding `COCCOCCC(C#N)c1ccc(Cl)cc1` (stereo unspecified), the activity change, negative = inhibition was 6.79% (inactive).

In the case of `CCCCC(C#N)c1ccccn1` (stereo unspecified), the activity change, negative = inhibition is 3.52% (inactive).

As for `Clc1ccc(C(c2cccc(Cl)n2)c2nn[nH]n2)cc1` (stereo unspecified), the activity change, negative = inhibition was 14.5% (inactive).

`COCCNC(C#N)c1ccc(Cl)cc1` (stereo unspecified): the activity change, negative = inhibition is -17.9% (inactive).

Consider `CCCCC(c1ccc(Cl)cc1)c1nn[nH]n1` (stereo unspecified), for which the activity change, negative = inhibition was -16.3% (inactive).
